ChEMBL document CHEMBL1129594 (J Med Chem, 1996)

Key:
Vanilloid receptor = Vanilloid receptor (Rattus norvegicus, UniProt Q9ERZ8+Q9WUD2+O35433); assay: Compound tested in vitro for [Ca2+] influx into neonatal rat dorsal root ganglia (DRG); format: functional
Cavia porcellus [1] = assay: Threshold dose required to cause increase in airway opening pressure […] of guinea pig after intravenous administration; format: functional
Procedure, shortened: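 Dunkin-Hartley guinea pigs (400-450 g, n = 4 per group) under urethane (2 g/kg), held at 37 °C. Carotid cannula for blood pressure, jugular cannula for iv drug. Tracheal cannula with ventilation at 60 strokes/min and 10 mL/kg tidal volume. Airway opening pressure was read by differential transducer on the tracheal side arm. Threshold iv dose raising Pao was recorded.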

Mus musculus [2] = assay: Compound tested for in vivo writhing antinociceptive assay in mouse after subcutaneous administration; format: functional; settings: sc
Procedure, shortened: (§1)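 Female CD-1 mice (20 g), kept on 12 h light/12 h dark and fasted overnight, 10 per group. Drug or vehicle was given sc or orally 55 min before ip acetic acid (0.3 mL, 200 mM). Abdominal constrictions were counted over the 5 min starting 5 min after acid. Effect was taken as the drug/vehicle writhe ratio, and ED50 (dose halving writhes) came from a logistic fit with standard error.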

Mus musculus [3] = assay: In vivo tail-flick latency after peroral administration in mouse as an evaluation of antinociceptive potency; format: functional; settings: po
Mus musculus [4] = assay: In vivo tail-flick latency after subcutaneous administration in mouse as an evaluation of antinociceptive potency; format: functional; settings: sc
Mus musculus [5] = assay: Compound tested for in vivo writhing antinociceptive assay in mouse after peroral administration; format: functional; settings: po; procedure, shortened: as §1
Cavia porcellus [6] = assay: Threshold dose required to cause increase in airway opening pressure […] of guinea pig after intravenous administration

Molecule `COc1cc(C/N=C(\S)NCCc2ccc(Cl)cc2Cl)ccc1OCCN` has an EC50 (Vanilloid receptor) of 320 nM.

`COc1cc(C/N=C(\S)NCCc2ccc(Cl)cc2)ccc1O` was tested, and the Dose (Cavia porcellus [1]) was 0.025 µM/kg, the ED50 (Mus musculus [2]) was 10.1 µmol/kg and the ED50 (Mus musculus [3]) was 370 µmol/kg. The ED50 (Mus musculus [4]) was 11.8 µmol/kg and the EC50 (Vanilloid receptor) was 56 nM.

Molecule `COc1cc(CN/C(S)=N/C=C\c2ccc(Cl)cc2)ccc1O` has an EC50 (Vanilloid receptor) of 41 nM.

Molecule `COc1cc(C/N=C(\S)NCCc2ccc(Cl)cc2Cl)ccc1O` has an EC50 (Vanilloid receptor) of 130 nM.

In the case of `COc1cc(CNC(=S)NCc2ccc(C(C)(C)C)cc2)ccc1O`, the EC50 (Vanilloid receptor) is reported as 510 nM.

`COc1cc(C/N=C(\S)NCCc2ccc(Cl)cc2)ccc1OCCNC(C)=O` gave an EC50 (Vanilloid receptor) of 5130 nM.

In the case of `COc1cc(C/N=C(\S)NCCc2ccc(Cl)cc2)ccc1OCCN1C(=O)c2ccccc2C1=O`, the EC50 (Vanilloid receptor) is reported as 53000 nM.

`COc1cc(CNC(=O)CCCC/C=C/C(C)C)ccc1O` [CAPSAICIN] was tested, and the Dose (Cavia porcellus [1]) was 0.018 µM/kg, the ED50 (Mus musculus [2]) was 5.72 µmol/kg and the ED50 (Mus musculus [3]) was 962 µmol/kg. It also gave an ED50 (Mus musculus [4]) of 10.3 µmol/kg.

`COc1cc(C/N=C(\S)NCCc2ccccc2)ccc1O` was tested, and the EC50 (Vanilloid receptor) was 480 nM.

`CCOC(=O)NCCOc1ccc(C/N=C(\S)NCCc2ccc(Cl)cc2)cc1OC` showed an EC50 (Vanilloid receptor) of 6140 nM.

In the case of `COc1cc(C/N=C(\S)NCCc2ccccc2)ccc1OCCN`, the EC50 (Vanilloid receptor) is reported as 2720 nM.

`CNCCOc1ccc(C/N=C(\S)NCCc2ccc(Cl)cc2)cc1OC` gave an EC50 (Vanilloid receptor) of 7030 nM.

`COc1cc(C/N=C(\S)NCc2ccc(C(C)(C)C)cc2)ccc1OCCN` was tested, and the Dose (Cavia porcellus [1]) was 0.062 µM/kg, the ED50 (Mus musculus [5]) was 2.55 µmol/kg and the ED50 (Mus musculus [2]) was 0.49 µmol/kg. For the same molecule, the ED50 (Mus musculus [3]) was 1.45 µmol/kg, the ED50 (Mus musculus [4]) was 0.4 µmol/kg and the EC50 (Vanilloid receptor) was 170 nM.

For `CCCCCCCC/C=C\CCCCCCCC(=O)NCc1ccc(O)c(OC)c1` [OLVANIL], the ED50 (Mus musculus [2]) was 2.1 µmol/kg, the ED50 (Mus musculus [3]) was over 400 µmol/kg and the ED50 (Mus musculus [4]) was 11.3 µmol/kg. The Dose (Cavia porcellus [6]) was over 0.1 µM/kg.

`COc1cc(C/N=C(\S)NCCc2ccc(F)cc2)ccc1OCCN` was tested, and the EC50 (Vanilloid receptor) was 2300 nM.

Work on `COc1cc(C/N=C(\S)NCCc2ccc(Cl)cc2)ccc1OCCNC(=O)OC(C)(C)C` yielded an EC50 (Vanilloid receptor) of 3000 nM.

Work on `COc1cc(C/N=C(\S)NCCc2ccc(Cl)cc2)ccc1OCC[N+](C)(C)C.O=C([O-])C(F)(F)F` yielded an EC50 (Vanilloid receptor) of over 100000 nM.

Work on `CCCCCCCC/C=C\CCCCCCCC(=O)NCc1ccc(OCCN)c(OC)c1` yielded an ED50 (Mus musculus [2]) of 3.06 µmol/kg, an ED50 (Mus musculus [3]) of 184 µmol/kg and an ED50 (Mus musculus [4]) of 6.3 µmol/kg. It also gave a Dose (Cavia porcellus [6]) of over 0.1 µM/kg.

Molecule `COc1cc(C/N=C(\S)NCCc2ccc(F)cc2)ccc1O` has an EC50 (Vanilloid receptor) of 130 nM.

Molecule `COc1cc(C/N=C(\S)NCCc2ccc(Cl)cc2)ccc1OCCN` has a Dose (Cavia porcellus [1]) of 0.137 µM/kg, an ED50 (Mus musculus [5]) of 11.4 µmol/kg and an ED50 (Mus musculus [2]) of 3.32 µmol/kg. For the same molecule, the ED50 (Mus musculus [3]) was 22.9 µmol/kg and the ED50 (Mus musculus [4]) was 4.8 µmol/kg.

With `COc1cc(C/N=C(\S)NCCc2ccc(Cl)cc2)ccc1OCCN(C)C` the EC50 (Vanilloid receptor) was 3520 nM.

Work on `COc1cc(C/N=C(\S)NCCc2ccc(C(C)(C)C)cc2)ccc1OCCN` yielded an EC50 (Vanilloid receptor) of 710 nM.

In the case of `COc1cc(CN/C(S)=N/C=C/c2ccc(Cl)cc2)ccc1O`, the EC50 (Vanilloid receptor) is reported as 410 nM.
